The values below come from ChEMBL document CHEMBL5338721, “Alkyl-substituted N-methylaryl-N'-aryl-4-aminobenzamides: A new series of small molecule inhibitors for Wip1 phosphatase” (Eur J Med Chem, 2022).

SMILES strings stand for the structures. Activity calls are given as the source filed them. The calls are words filed in the database; no cut-off is given here.

The first assay has as its target T1, Protein phosphatase 1D (Homo sapiens) (UniProt O15297).
T1 sequence (whole entry): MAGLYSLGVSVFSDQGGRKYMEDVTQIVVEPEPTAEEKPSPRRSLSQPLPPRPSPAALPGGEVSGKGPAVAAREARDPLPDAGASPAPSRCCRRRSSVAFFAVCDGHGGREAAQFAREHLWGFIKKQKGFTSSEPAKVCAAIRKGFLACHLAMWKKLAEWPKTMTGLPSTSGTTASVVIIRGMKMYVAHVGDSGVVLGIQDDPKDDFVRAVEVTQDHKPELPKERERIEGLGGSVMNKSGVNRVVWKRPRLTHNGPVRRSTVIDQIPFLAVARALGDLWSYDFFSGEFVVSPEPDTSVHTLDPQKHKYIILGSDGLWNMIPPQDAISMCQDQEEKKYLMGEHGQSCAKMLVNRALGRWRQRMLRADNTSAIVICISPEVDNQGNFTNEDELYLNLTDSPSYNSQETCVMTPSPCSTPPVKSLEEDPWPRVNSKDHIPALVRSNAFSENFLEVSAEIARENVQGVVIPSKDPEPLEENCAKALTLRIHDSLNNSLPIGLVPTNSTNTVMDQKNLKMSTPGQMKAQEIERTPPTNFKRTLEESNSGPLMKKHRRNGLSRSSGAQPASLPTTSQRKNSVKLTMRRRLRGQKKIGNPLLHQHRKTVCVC
Kind of assay: Inhibition of recombinant human Wip1 (1 to 420 residues) using human ATM phosphopeptide (AFEEG-pS-QSTTIGY) as substrate at 100 uM incubated for 7 mins by Bio-mol green assay. The method, boiled down:
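Purified recombinant Wip1 (1–420) incubated with compound and 100 μM ATM phosphopeptide for 7 min at 30 °C. Buffer: 50 mM Tris·HCl pH 7.5, EGTA, DTT, CHAPS, 0.1 mg/mL BSA, 30 mM MgCl₂. Phosphate measured by Biomol Green against a standard curve and normalized to no-inhibitor (100%) and no-enzyme (0%). Dose-response used 9–10 points, each in triplicate. IC50 from logistic fit (standard, or variable-slope giving a Hill coefficient).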
As to `Nc1ccccc1CC1CCCCC1`, the inhibition result is “inactive”.

On to `O=C(CC1CCCCC1)NCCCO`, for which the inhibition entry is “inactive”. Still for that read-out and setting: next, `O=C(NCCCO)C1CCCCC1`: “inactive”.

A further assay addresses T1, Protein phosphatase 1D (Homo sapiens). Kind of assay: Inhibition of recombinant human Wip1 (1 to 420 residues) using human ATM phosphopeptide (AFEEG-pS-QSTTIGY) as substrate at 100 uM incubated for 7 mins by Bio-mol green assay relative to control. The gist of the method:
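Recombinant Wip1 (1–420) with 100 μM ATM phosphopeptide in 50 mM Tris·HCl pH 7.5 buffer with 30 mM MgCl₂, 7 min at 30 °C. Compound given at a single 100 μM concentration. Released phosphate quantified by Biomol Green with a phosphate standard curve. Percent inhibition taken from activity normalized to no-inhibitor (100%) and no-enzyme (0%) controls.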
For the molecule `O=C(O)c1cccc(CNc2ccccc2CCC2CCCCC2)c1`, the inhibition is 88%. Still for that read-out and setting: the figure for `Nc1ccccc1CCC1CCCCC1` is 3%; for `O=C(CCCC1CCCCC1)NCCCO` it is 1%. In the case of `O=C(CCCCC1CCCCC1)NCCCO`, the inhibition was 4%.

The target in the next assay is T2, Protein phosphatase 1D (Homo sapiens, UniProt O15297).
T2 sequence (O15297 whole entry): T1 sequence (whole entry)
As to the kind of experiment: Inhibition of recombinant human Wip1 (1 to 420 residues) using human ATM phosphopeptide (AFEEG-pS-QSTTIGY) as substrate incubated for 7 mins by Bio-mol green assay. The method, boiled down:
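Released phosphate read by Biomol Green against phosphate standard curve; normalized to no-inhibitor (100%) and no-enzyme (0%). Screen at 100 μM; 9–10-point dose-response in triplicate, logistic fit for IC50 and Hill coefficient.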
Consider `O=C(Nc1cccc(OP(=O)(O)O)c1)c1ccc(NC(=O)c2cccc(CNc3cccc(Cl)c3)c2)c(CC2CCCCC2)c1`, for which the IC50 was determined as 7.2 µM. For `O=C(Nc1cccc(OP(=O)(O)O)c1)c1ccc(NCc2ccc(-c3cccc(F)c3)cc2)c(CC2CCCCC2)c1`, the IC50 turned out to be 30 µM. For `O=C(Nc1cccc(Cl)c1)c1cccc(CNc2ccc(C(=O)Nc3cccc(OP(=O)(O)O)c3)cc2CCC2CCCCC2)c1`, the IC50 was 32.7 µM. Same read-out and setting: the figure for `O=C(Nc1cccc(Cl)c1)c1cccc(CNc2ccc(C(=O)Nc3cccc(O)c3)cc2CCC2CCCCC2)c1` is 1600 µM. Same read-out and setting: the figure for `O=C(Nc1cccc(OP(=O)(O)O)c1)c1ccc(NCc2ccc(F)cc2)cc1` is 683 µM; for `O=C(Nc1cccc(OP(=O)(O)O)c1)c1ccc(NCc2ccc(F)cc2)c(CC2CCCCC2)c1` it is 28.1 µM. Take `O=C(Nc1cccc(OP(=O)(O)O)c1)c1ccc(NCc2ccc(-c3ccc(Cl)cc3)cc2)c(CC2CCCCC2)c1`: the IC50 amounted to 332 µM.

With `O=C(Nc1cccc(OP(=O)(O)O)c1)c1ccc(NCc2ccc3ccccc3c2)c(CC2CCCCC2)c1`, the IC50 is 274 µM. Still for that read-out and setting: the figure for `COC(=O)c1ccc(NCc2cccc(C(=O)O)c2)c(CC2CCCCC2)c1` is 54.1 µM; for `Nc1ccc(C(=O)Nc2cccc(OP(=O)(O)O)c2)cc1CC1CCCCC1` it is 330 µM. Still for that read-out and setting: the figure for `O=C(Nc1cccc(OP(=O)(O)O)c1)c1ccc(NCc2cccnc2)c(CC2CCCCC2)c1` is 105 µM.

Consider `O=C(NCCc1ccc(OP(=O)(O)O)cc1)c1ccc(NC(=O)c2ccc(F)cc2)c(CC2CCCCC2)c1`, for which the IC50 is 36 µM. Still for that read-out and setting: next, `O=C(Nc1ccc2c(c1)OCO2)c1cccc(CNc2ccc(C(=O)Nc3cccc(OP(=O)(O)O)c3)cc2CC2CCCCC2)c1`: 35.2 µM. `COc1cc(OC)cc(-c2ccc(CNc3ccc(C(=O)Nc4cccc(OP(=O)(O)O)c4)cc3CC3CCCCC3)cc2)c1`: the IC50 was 18 µM. On the same count and under the same terms, the figure for `CCCCC(CCCC)CNc1ccc(C(=O)Nc2cccc(OP(=O)(O)O)c2)cc1CC1CCCCC1` is 512 µM; for `O=C(Nc1cccc(OP(=O)(O)O)c1)c1ccc(NCc2cccc(F)c2)c(CC2CCCCC2)c1` it is 28.5 µM; for `COc1cccc(CNc2ccc(C(=O)Nc3cccc(OP(=O)(O)O)c3)cc2CC2CCCCC2)c1` it is 139 µM. Same read-out and setting: next, `O=C(Nc1cccc(OP(=O)(O)O)c1)c1ccc(NCc2ccc(-c3cccc(Cl)c3)cc2)c(CC2CCCCC2)c1`: 48 µM. The same measure, in the same setting: next, `O=C(Nc1cccc(OP(=O)(O)O)c1)c1ccc(NCc2cc3ccccc3o2)c(CC2CCCCC2)c1`: 21.4 µM; `O=C(O)c1cccc(CNc2ccccc2CC2CCCCC2)c1`: 74.8 µM. On to `O=C(Nc1cccc(OP(=O)(O)O)c1)c1ccc(NCCCc2ccccc2)c(CC2CCCCC2)c1`, for which the IC50 worked out at 105 µM. The same measure, in the same setting: the figure for `O=C(Nc1cccc(Cl)c1)c1ccc(CNc2ccc(C(=O)Nc3cccc(OP(=O)(O)O)c3)cc2CC2CCCCC2)cc1` is 11.1 µM. On to `O=C(Nc1ccc(OP(=O)(O)O)cc1)c1ccc(NCc2ccc(F)cc2)c(CC2CCCCC2)c1`, for which the IC50 was found to be 29 µM. On the same count and under the same terms, next, `O=C(Nc1cccc(F)c1)c1cccc(CNc2ccc(C(=O)Nc3cccc(OP(=O)(O)O)c3)cc2CC2CCCCC2)c1`: 20.8 µM; `COc1ccc(CNc2ccc(C(=O)Nc3cccc(OP(=O)(O)O)c3)cc2CC2CCCCC2)cc1`: 37 µM.

Regarding `O=C(Nc1cccc(OP(=O)(O)O)c1)c1ccc(NCc2ccc(F)cc2)c(Cc2ccccc2)c1`, the half-maximal inhibitory concentration (IC50) came to 63 µM. `O=C(Nc1cccc(Cl)c1)c1cccc(CNc2ccc(C(=O)Nc3cccc(OP(=O)(O)O)c3)cc2CC2CCCCC2)c1`: the IC50 came out at 3.8 µM.

With `COC(=O)c1ccc(NCc2cccc(C(=O)O)c2)c(CCC2CCCCC2)c1`, the half-inhibitory concentration (IC50) came out at 48.4 µM. On the same count and under the same terms, the figure for `O=C(Nc1cccc(Cl)c1)c1cccc(CNc2ccc(C(=O)Nc3cccc(OP(=O)(O)O)c3)cc2C2CC3CCC2C3)c1` (stereo not given) is 24.7 µM; for `O=C(Nc1cccc(Cl)c1)c1cccc(C(=O)Nc2ccc(C(=O)Nc3cccc(OP(=O)(O)O)c3)cc2CC2CCCCC2)c1` it is 7.3 µM.

The target in a further assay is T3, Protein phosphatase 1A (Homo sapiens) (UniProt P35813).
T3 sequence (whole entry): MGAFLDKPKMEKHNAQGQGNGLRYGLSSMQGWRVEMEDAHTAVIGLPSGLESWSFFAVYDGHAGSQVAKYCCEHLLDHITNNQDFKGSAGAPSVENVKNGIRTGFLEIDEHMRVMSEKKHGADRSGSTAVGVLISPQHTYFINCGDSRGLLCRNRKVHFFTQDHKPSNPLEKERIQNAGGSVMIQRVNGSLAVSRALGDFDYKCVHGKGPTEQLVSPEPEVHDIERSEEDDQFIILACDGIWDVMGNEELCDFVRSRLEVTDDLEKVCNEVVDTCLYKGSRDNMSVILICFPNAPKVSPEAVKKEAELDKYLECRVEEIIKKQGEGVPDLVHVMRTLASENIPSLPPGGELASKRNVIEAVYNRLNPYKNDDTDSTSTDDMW
Kind of assay: Inhibition of PPM1A (unknown origin) using human p38alpha phosphopeptide as substrate upto 100 uM incubated for 7 mins by Biomol green assay. The gist of the method: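 Substrate: 100 μM p38α (175–185, 180pT) phosphopeptide, mixed with compound or DMSO, then 8 nM PPM1A added. Buffer: 50 mM Tris·HCl pH 7.5, 0.1 mM EGTA, 1 mM DTT, 1 mM CHAPS, 0.1 mg/mL BSA, 30 mM MgCl₂. Incubation: 7 min at 30 °C. Stopped with Biomol Green, 20 min colour development at room temperature. Released phosphate read at 620 nm against a phosphate standard curve. Compounds tested up to 100 μM.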
On to `O=C(Nc1cccc(OP(=O)(O)O)c1)c1ccc(NC(=O)c2cccc(CNc3cccc(Cl)c3)c2)c(CC2CCCCC2)c1`, for which the inhibition result is “inactive”. On the same count and under the same terms, next, `O=C(Nc1cccc(Cl)c1)c1cccc(CNc2ccc(C(=O)Nc3cccc(OP(=O)(O)O)c3)cc2CC2CCCCC2)c1`: “inactive”.

On to `O=C(Nc1cccc(Cl)c1)c1cccc(C(=O)Nc2ccc(C(=O)Nc3cccc(OP(=O)(O)O)c3)cc2CC2CCCCC2)c1`, for which the inhibition result is “inactive”.

For orientation: inhibition means the relative decrease from the control value, in per cent. By IC50 is commonly meant the concentration that inhibits the measured activity by half.
